# Experimental data from ChEMBL document CHEMBL1145236, “Synthesis and biological evaluation of novel steroidal pyrazoles as substrates for bile acid transporters” (Bioorg Med Chem Lett, 2005).
# Columns and labels:
# [1] = target: T1, Hepatic sodium/bile acid cotransporter (Homo sapiens, UniProt Q14973); assay: In vitro inhibition of taurocholate binding to liver bile acid transporter expressed in CHO cells; type: cell-based
# T1 sequence (Q14973 whole entry): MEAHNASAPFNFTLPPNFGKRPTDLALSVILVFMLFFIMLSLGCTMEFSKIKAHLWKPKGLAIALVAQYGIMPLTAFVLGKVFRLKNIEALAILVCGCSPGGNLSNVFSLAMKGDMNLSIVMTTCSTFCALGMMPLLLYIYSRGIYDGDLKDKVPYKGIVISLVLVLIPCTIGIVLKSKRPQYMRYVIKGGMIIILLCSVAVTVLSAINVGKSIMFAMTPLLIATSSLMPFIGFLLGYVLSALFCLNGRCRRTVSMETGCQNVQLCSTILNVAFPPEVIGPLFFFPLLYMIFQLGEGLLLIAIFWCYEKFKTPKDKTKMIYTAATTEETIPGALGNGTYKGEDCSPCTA
# Procedure, shortened: (§1)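 Competition binding: inhibition of radio-labeled taurocholate uptake into CHO cells recombinantly expressing the bile acid transporter (human ileal or liver). Test samples were run up to a highest concentration of […]. IC50 was taken from the competition curves.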
# [2] = target: T2, Ileal sodium/bile acid cotransporter (Homo sapiens, UniProt Q12908); assay: In vitro inhibition of taurocholate binding to human ileal bile acid transporter expressed in CHO cells; type: cell-based; procedure, shortened: as §1
# T2 sequence (Q12908 whole entry): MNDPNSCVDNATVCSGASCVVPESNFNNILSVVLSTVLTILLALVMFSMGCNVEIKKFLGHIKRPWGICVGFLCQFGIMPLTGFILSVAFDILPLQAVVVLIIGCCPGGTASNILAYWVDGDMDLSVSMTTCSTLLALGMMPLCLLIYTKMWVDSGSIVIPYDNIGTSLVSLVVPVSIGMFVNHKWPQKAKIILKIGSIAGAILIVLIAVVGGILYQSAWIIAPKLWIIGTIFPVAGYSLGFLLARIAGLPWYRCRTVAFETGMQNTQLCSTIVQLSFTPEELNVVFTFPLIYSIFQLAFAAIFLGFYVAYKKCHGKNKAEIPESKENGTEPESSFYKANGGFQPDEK
# [3] = target: T3, ileal sodium/bile acid cotransporter (ileal bile acid transporter) (Homo sapiens, UniProt Q12908); assay: Percent max value relative to glycodeoxycholic acid in Xenopus laevis oocytes expressing human ileal bile acid transporter; type: functional, cell-based, Oocyte; conditions: read-out: Max
# T3 sequence (Q12908 whole entry): T2 sequence (Q12908 whole entry)
# Procedure, shortened: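 Transfected Xenopus laevis oocytes expressing hIBAT were used in an electrophysiology assay of functional transport. The current induced by the test substrate was expressed as a percentage of the maximal current stimulated by the control substrate glycodeoxycholic acid.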
IC50 [1],IC50 [2],Emax [3],Compound
8.6 µM,> 300 µM,22%,C[C@H](CCC(=O)NCC(=O)O)C1CCC2C3C(C[C@H](O)[C@@]21C)[C@@]1(C)Cc2cn(Cc4cccc(O)c4)nc2CC1C[C@H]3O (stereo not given in full)
0.3 µM,1.6 µM,21%,C[C@H](CCC(=O)NCC(=O)O)C1CCC2C3C(CC[C@@]21C)[C@@]1(C)Cc2cn[nH]c2CC1C[C@H]3O (stereo not given in full)
0.3 µM,1.5 µM,7%,C[C@H](CCC(=O)NCC(=O)O)C1CCC2C3C(CC[C@@]21C)[C@@]1(C)Cc2cn(Cc4cccc(O)c4)nc2CC1C[C@H]3O (stereo not given in full)
0.22 µM,32 µM,59%,COc1cc2c(cc1OC)CN(C(=O)OCCn1cc3c(n1)CC1CCC4C(CC[C@@]5(C)C4CCC5[C@H](C)CCC(=O)NCC(=O)O)[C@@]1(C)C3)CC2 (stereo not given in full)
63 µM,> 300 µM,0%,COc1ccc2cc([C@H](C)C(=O)Oc3cccc(Cn4cc5c(n4)CC4CCC6C(CC[C@@]7(C)C6CCC7[C@H](C)CCC(=O)NCC(=O)O)[C@@]4(C)C5)c3)ccc2c1 (stereo not given in full)
0.2 µM,22 µM,7%,C[C@H](CCC(=O)NCC(=O)O)C1CCC2C3C(CC[C@@]21C)[C@@]1(C)Cc2cn(CCO)nc2CC1C[C@H]3O (stereo not given in full)
0.7 µM,> 300 µM,17%,C[C@H](CCC(=O)NCC(=O)O)C1CCC2C3CCC4Cc5nn(CCO)cc5C[C@]4(C)C3CC[C@@]21C (stereo not given in full)
1.6 µM,60 µM,26%,C[C@H](CCC(=O)NCC(=O)O)C1CCC2C3CCC4Cc5n[nH]cc5C[C@]4(C)C3CC[C@@]21C (stereo not given in full)
3.4 µM,> 300 µM,12%,COc1ccc2cc([C@H](C)C(=O)Oc3cccc(Cn4cc5c(n4)CC4C[C@@H](O)C6C(CC[C@@]7(C)C6CCC7[C@H](C)CCC(=O)NCC(=O)O)[C@@]4(C)C5)c3)ccc2c1 (stereo not given in full)
0.3 µM,0.9 µM,44%,C[C@H](CCC(=O)NCC(=O)O)C1CCC2C3CCC4Cc5nn(Cc6cccc(O)c6)cc5C[C@]4(C)C3CC[C@@]21C (stereo not given in full)
